The source of these data is ChEMBL document CHEMBL1121726, “Pyrazolopyrimidine nucleosides. 12. Synthesis and biological activity of certain pyrazolo[3,4-d]pyrimidine nucleosides related to adenosine” (1981).

Assay [1] concerns L1210. In words: Increase in life span of tumor L1210 leukemic mice 1-5 days after 400 mg/kg administered. It counts as functional, Mus musculus. In short, it runs like this:
(§1)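 Mice bearing L1210 or P388 leukemia were injected with drug at the listed dose per injection on the listed days after tumor-cell inoculation. ILS was the percentage increase in life span of treated mice over untreated tumor-bearing controls.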

For assay [2], the system named is L1210. Put plainly: […] against L1210 leukemic cells 1-5 days after administration of 400 mg/kg of the compound; No higher dose tested. It counts as functional, organism-based. On the set-up: dose 400 mg/kg. The following applies: Mus musculus.
Assay [3] concerns L1210. Put plainly: Toxicity against L1210 leukemic cells 1-9 days after administration of 100 mg/kg of the compound; nt= No higher dose tested. It counts as functional, organism-based. Further details: dose 100 mg/kg. The following applies: Mus musculus. In short, it runs like this: (§2)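 Mice bearing L1210 or P388 leukemia were injected at the stated dose per injection on the listed days after tumor-cell inoculation. Host toxicity scores whether higher doses on the same schedule caused drug-induced shortening of life span: y = yes, n = no, nt = no higher dose tested.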

The subject of assay [4] is L1210. Put plainly: Increase in life span of tumor L1210 leukemic mice 1-9 days after 100 mg/kg administered. It counts as functional, Mus musculus. In short, it runs like this: as §1
Assay [5] has as its system L1210. Put plainly: In vitro inhibition of growth of L1210 mouse leukemic cells. It counts as functional. The following applies: read-out: ID50 (the source's name). In short, it runs like this: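 L1210 cells grown in static suspension culture in Fischer's medium for leukemic cells of mice, exposed to a range of test-compound concentrations. Growth rate measured over 3 days.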

Assay [6] deals with L1210. In words: Increase in life span of tumor L1210 leukemic mice 1-5 day after 400 mg/kg administered. Format: functional, Mus musculus. In short, it runs like this: as §1
Assay [7] deals with L1210. In words: Toxicity against L1210 leukemic cells 1-9 days after administration of 200 mg/kg of the compound; Yes. The following applies: Mus musculus. Further details: dose 200 mg/kg. Format: functional, organism-based. In short, it runs like this: as §2
The subject of assay [8] is L1210. In words: Increase in life span of tumor L1210 leukemic mice 1-9 day after 200 mg/kg administered. It counts as functional, Mus musculus. In short, it runs like this: as §1
Assay [9] relates to L1210. Put plainly: Increase in life span of tumor L1210 leukemic mice 1-9 days after 400 mg/kg administered. It counts as functional, Mus musculus. In short, it runs like this: as §1
For assay [10], the system named is L1210. Put plainly: […] against L1210 leukemic cells 1-9 days after administration of 400 mg/kg of the compound; No higher dose tested. Format: functional, organism-based. The following applies: Mus musculus. Further details: dose 400 mg/kg.
Assay [11] concerns L1210. Put plainly: Toxicity against L1210 leukemic cells 1-5 days after administration of 200 mg/kg of the compound; nt= No higher dose tested. The following applies: Mus musculus. It counts as functional, organism-based. Further details: dose 200 mg/kg. In short, it runs like this:
(§3)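 Host toxicity was scored in leukemia-bearing mice as drug-induced shortening of life span when higher doses were given on the same schedule: y = yes, n = no, nt = no higher dose tested.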

In assay [12] the test system is L1210. Put plainly: Number of mice surviving 1-5 days after 200 mg/kg administered; 2/6. It counts as functional, Mus musculus.
Assay [13] has as its system L1210. In words: Increase in life span of tumor L1210 leukemic mice 1-5 days after 200 mg/kg administered. Format: functional, Mus musculus. In short, it runs like this: as §1
Assay [14] deals with P388. In words: Increase in life span of tumor P388 leukemic mice 1-9 days after 6 mg/kg administered. Format: functional, Mus musculus. In short, it runs like this: as §1
The subject of assay [15] is P388. Put plainly: Toxicity against P388 leukemic cells 1-9 days after administration of 6 mg/kg of the compound; y= Yes. The following applies: Mus musculus. Format: functional, organism-based. Further details: dose 6 mg/kg. In short, it runs like this: as §3
Assay [16] concerns P388. Put plainly: Increase in life span of tumor P388 leukemic mice 1-9 days after 40 mg/kg administered. Format: functional, Mus musculus. In short, it runs like this: as §1
The test system of assay [17] is P388. In words: Toxicity against P388 leukemic cells 1-9 days after administration of 40 mg/kg of the compound; Yes. Further details: dose 40 mg/kg. The following applies: Mus musculus. Format: functional, organism-based. In short, it runs like this: as §3
For assay [18], the system named is L1210. In words: Toxicity against L1210 leukemic cells 1-5 days after administration of 25 mg/kg of the compound; Yes. Format: functional, organism-based. Further details: dose 25 mg/kg. The following applies: Mus musculus. In short, it runs like this: as §2
The test system of assay [19] is L1210. Put plainly: Increase in life span of tumor L1210 leukemic mice 1-5 days after 25 mg/kg administered. Format: functional, Mus musculus. In short, it runs like this:
as §1

Assay [20] deals with L1210. Put plainly: Number of mice surviving 1 day after 25 mg/kg administered; 2/12. Format: functional, Mus musculus.
Assay [21] deals with L1210. In words: Toxicity against L1210 leukemic cells 1-9 days after administration of 3.12 mg/kg of the compound; Yes. The following applies: Mus musculus. On the set-up: dose 3.12 mg/kg. Format: functional, organism-based. In short, it runs like this: as §2
The test system of assay [22] is L1210. Put plainly: Increase in life span of tumor L1210 leukemic mice 1-9 days after 3.12 mg/kg administered. It counts as functional, Mus musculus. In short, it runs like this:
as §1

Assay [23] has as its system P388. Put plainly: Increase in life span of tumor P388 leukemic mice 1-9 days after 3 mg/kg administered. Format: functional, Mus musculus. In short, it runs like this:
as §1

Assay [24] concerns P388. Put plainly: Toxicity against P388 leukemic cells 1-9 days after administration of 3 mg/kg of the compound; Yes. Format: functional, organism-based. The following applies: Mus musculus. On the set-up: dose 3 mg/kg. In short, it runs like this: as §2
Assay [25] deals with L1210. In words: Increase in life span of tumor L1210 leukemic mice 1-5 days after 100 mg/kg administered. Format: functional. The following applies: Mus musculus. In short, it runs like this: as §1
The test system of assay [26] is L1210. Put plainly: […] against L1210 leukemic cells 1-5 days after administration of 100 mg/kg of the compound; Yes. The following applies: Mus musculus. Further details: dose 100 mg/kg. It counts as functional, organism-based.
The test system of assay [27] is L1210. Put plainly: Toxicity against L1210 leukemic cells 1-5 days after administration of 400 mg/kg of the compound; nt= No higher dose tested. On the set-up: dose 400 mg/kg. It counts as functional, organism-based. The following applies: Mus musculus. In short, it runs like this:
as §2

Activity calls are given as the source filed them. The calls are words filed in the database; no cut-off is given here.

In the assay on L1210 [1], `OC[C@H]1OC(n2ncc3c(Nc4ccccc4)ncnc32)[C@H](O)[C@@H]1O` (some centres undefined) showed an ILS of -4. In the assay on L1210 [2], the Toxicity result is “No higher dose tested”.

As for `N#Cc1nn(C2O[C@H](CO)[C@@H](O)[C@H]2O)c2ncnc(N)c12` (some centres undefined), the Toxicity entry in the assay with L1210 [3] is “No higher dose tested”. The molecule further registered an ILS in the assay on L1210 [4] of 27. For the same molecule, in the assay on L1210 [5], the IC50 was 79 nM.

`COc1ncnc2c1cnn2C1O[C@H](CO)[C@@H](O)[C@H]1O` (some centres undefined): the ILS in the assay with L1210 [6] stood at 12. In the assay with L1210 [2], the Toxicity entry is “No higher dose tested”.

As to `OC[C@H]1OC(n2ncc3cncnc32)[C@H](O)[C@@H]1O` (some centres undefined), in the assay with L1210 [7], the Toxicity result was “Active”. Besides, the ILS with L1210 [8] was -3. Also, the IC50 in the assay with L1210 [5] is over 100000 nM.

`OC[C@H]1OC(n2ncc3c(N/N=C/c4ccc(N(CCCl)CCCl)cc4)ncnc32)[C@H](O)[C@@H]1O` (some centres undefined) had an ILS in the assay on L1210 [9] of -7. Moreover, the IC50 with L1210 [5] is about 10000 nM. Also, the Toxicity entry in the assay on L1210 [10] is “No higher dose tested”.

`NC(=O)c1nn(C2O[C@H](CO)[C@@H](O)[C@H]2O)c2ncnc(N)c12` (some centres undefined): the Toxicity result in the assay with L1210 [11] and with P388 [15] was “No higher dose tested” in each case. In addition, the Cures in the assay with L1210 [12] came to 2. The IC50 in the assay with L1210 [5] amounted to 100 nM. For the same molecule, the ILS in the assay with L1210 [13] was found to be 136; in the assay with P388 [14], 90.

`N=C(N)c1nn(C2O[C@H](CO)[C@@H](O)[C@H]2O)c2ncnc(N)c12` (some centres undefined): the figures for the ILS in the assay on P388 [16] and in the assay on L1210 [19] were 29 and 98, respectively. Besides, the Toxicity result in the assay on P388 [17] and in the assay with L1210 [18] was “Active” in each case. This molecule also came in with a Cures in the assay with L1210 [20] of 2.

Take `NC(=S)c1nn(C2O[C@H](CO)[C@@H](O)[C@H]2O)c2ncnc(N)c12` (some centres undefined): the Toxicity entry in the assay on L1210 [21] and in the assay with P388 [24] was “Active” throughout. In addition, the ILS in the assay on L1210 [22] is recorded as 46; in the assay with P388 [23] it was 34.

Turning to `OC[C@H]1OC(n2ncc3c(NCc4ccccc4)ncnc32)[C@H](O)[C@@H]1O` (some centres undefined), the Toxicity entry in the assay with L1210 [18] is “Active”. The same molecule came in with an ILS in the assay on L1210 [19] of 3.

As for `C=CCSc1ncnc2c1cnn2C1O[C@H](CO)[C@@H](O)[C@H]1O` (some centres undefined), the ILS at 100 mg/kg in the assay on L1210 [25] was 2%. Besides, the Toxicity entry in the assay with L1210 [26] was “Active”.

Molecule `OC[C@H]1OC(n2ncc3c(S)ncnc32)[C@H](O)[C@@H]1O` (some centres undefined) gave an ILS in the assay on L1210 [1] of -6. The Toxicity result with L1210 [27] was “No higher dose tested”.
